Assay [1] in a line: Binding affinity to DQ2. Details: species or system Homo sapiens. The essentials:
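Competition binding: 125I-labeled indicator peptide (30,000 cpm; 1–5 nM) plus graded unlabeled peptide incubated overnight with 70–200 nM DQ2 at 37°C, pH 5.2, with protease inhibitor cocktail. Bound separated from free on Sephadex G-50 spin columns; radioactivity counted; IC50 as competitor level halving indicator binding, from three 3-fold titration experiments.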

For another assay, the system named is T-cell. The experiment in a line: Inhibition of P28 TCL2 T cell proliferation assessed as incorporation of [3H]-thymidine in presence of 10 uM antigen peptide. The class given is functional, cell-based. Particulars: Homo sapiens. The gist of the method: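 HLA-DR3/DQ2 homozygous EBV B-lymphoblastoid cells (VAVY or CD114), fixed with 1% paraformaldehyde or 0.05% glutaraldehyde, peptide-loaded overnight at 2×10^6 cells/ml. Next day at 1×10^6/ml, duplicates, mixed with equal volume of P28 TCL2 T cells; 37°C, 5% CO2, 48 h. [3H]thymidine added, further 12–16 h, scintillation counting.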

For a further assay, the species on record is Homo sapiens. The experiment in a line: Binding affinity to recombinant DQ2 at pH 7.3 by fluorescent-conjugated peptide exchange assay. The essentials: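 Recombinant soluble DQ2 with N-terminally fused gliadin epitope, cleaved with ~2% w/w thrombin in PBS pH 7.3, 0°C, 2 h. 4.7 μM DQ2 with 0.185 μM fluorescein-labeled peptide (25:1), 37°C, 5 h, final pH 7.3. HPSEC with fluorescence (ex 495/em 520 nm); bound peptide as percent of total; mean of two experiments.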

Activity calls are given as the source filed them. No cut-off for these calls is given here. *1 amine or outer side, *2 acyl side, *3 side chain or, on linkers, in order; H or OH if unused. Where a SMILES comes first, the peptide text is derived from it. Bridges are numbered along the chain shown (N, C = ends). Side-chain parts run from the residue outwards. [ ]: non-standard residue; d: D form. The star is where a group is joined. N(prolylmethyl)Phe = O=C(CN([C@@H](Cc1ccccc1)C(=O)[*:2])[*:1])[C@@H]1CCCN1[*:3]; X1 = O=C(CCCOCCOCCOCCOCCOCCC(=O)NCCOCCOCC(=O)[*:1])NCCOCCOCC(=O)[*:2]; X2 = O=C(CCOCCOCCOCCOCCOCCOCCOCCOCCOCCOCCOCCC(=O)[*:2])[*:1]; 5FAM = O=C1OC2(c3ccc(O)cc3Oc3cc(O)ccc32)c2ccc(C(=O)*)cc21; X3 = O=C(CCOCCOCCOCCOCCOCCOCCOCCC(=O)[*:2])[*:1]

As usually defined, the IC50 is the concentration at which inhibition is half-maximal. Higher therefore signals weaker potency.

`CC(C)C[C@@H]1NC(=O)CNC(=O)CNC(=O)CNC(=O)CNC(=O)[C@H](N)CSSC[C@H](C(=O)O)NC(=O)CNC(=O)CNC(=O)[C@H](Cc2ccc(O)cc2)NC(=O)[C@@H]2CCCN2C(=O)[C@H](CC(C)C)NC(=O)[C@H](CCC(=O)O)NC(=O)[C@@H]2CCCN2C(=O)[C@H](CCC(N)=O)NC(=O)[C@@H]2CCCN2C(=O)[C@H](Cc2ccccc2)NC(=O)[C@@H]2CCCN2C(=O)[C@H](CCC(N)=O)NC1=O` registered an IC50 in assay [1] of 3.1 µM. Further, in the assay with T-cell, the Activity entry was “Dose-dependent effect”.

Regarding `CC(C)C[C@@H]1NC(=O)CNC(=O)CNC(=O)[C@H](N)CSSC[C@H](C(=O)O)NC(=O)CNC(=O)CNC(=O)[C@H](Cc2ccc(O)cc2)NC(=O)[C@@H]2CCCN2C(=O)[C@H](CC(C)C)NC(=O)[C@H](CCC(=O)O)NC(=O)[C@@H]2CCCN2C(=O)[C@H](CCC(N)=O)NC(=O)[C@@H]2CCCN2C(=O)[C@H](Cc2ccccc2)NC(=O)[C@@H]2CCCN2C(=O)[C@H](CCC(N)=O)NC1=O`, the IC50 in assay [1] worked out at 2 µM. Further, in the assay on T-cell, the Activity result is “Dose-dependent effect”.

In assay [1], `CC(C)C[C@H](NC(=O)c1ccc2c(c1)C(=O)OC21c2ccc(O)cc2Oc2cc(O)ccc21)C(=O)N[C@@H](CCC(=O)O)C(=O)N[C@@H](CC(C)C)C(=O)N[C@@H](CCC(N)=O)C(=O)N1CCC[C@H]1C(=O)CN[C@@H](Cc1ccccc1)C(=O)N1CCC[C@H]1C(=O)N[C@@H](CCC(=O)O)C(=O)N1CCC[C@H]1C(=O)N[C@@H](CCC(=O)O)C(=O)N[C@H]1CCCCNC(=O)COCCOCCNC(=O)CCOCCOCCOCCOCCOCCCC(=O)NCCOCCOCC(=O)NCCCC[C@@H](C(=O)N2CCC[C@H]2C(=O)N[C@@H](Cc2ccc(O)cc2)C(=O)O)NC(=O)[C@H](CCC(=O)O)NC(=O)[C@@H]2CCCN2C(=O)[C@H](CCC(=O)O)NC(=O)[C@@H]2CCCN2C(=O)[C@H](Cc2ccc(O)cc2)NC(=O)[C@@H]2CCCN2C1=O` (H-[N(prolylmethyl)Phe]([Gln-Leu-Glu-Leu-5FAM])PEPEKPYPEPEKPY-OH; linker 6-13 via X1) showed an IC50 of 0.3 µM. The Activity result with T-cell is “Dose-dependent effect”. Moreover, in the assay listed under Homo sapiens, the outcome was Active.

In turn, `CC(=O)N[C@H]1CCCCNC(=O)CCOCCOCCOCCOCCOCCOCCOCCC(=O)NCCCC[C@@H](C(=O)N[C@@H](CCC(=O)O)C(=O)N[C@@H](CC(C)C)C(=O)N2CCC[C@H]2C(=O)N[C@@H](Cc2ccc(O)cc2)C(=O)O)NC(=O)[C@H](CCC(=O)O)NC(=O)[C@@H]2CCCN2C(=O)[C@H](Cc2ccccc2)NC(=O)[C@@H]2CCCN2C(=O)[C@H](CCC(N)=O)NC1=O` (Ac-KQPFPEKELPY-OH; linker 1-7 via X3) showed an IC50 in assay [1] of 0.6 µM. Besides, the Activity entry with T-cell is “Dose-dependent effect”.

The molecule `CC(C)C[C@H](NC(=O)c1ccc2c(c1)C(=O)OC21c2ccc(O)cc2Oc2cc(O)ccc21)C(=O)N[C@@H](CCC(=O)O)C(=O)N[C@@H](CC(C)C)C(=O)N[C@@H](CCC(N)=O)C(=O)N1CCC[C@H]1C(=O)CN[C@@H](Cc1ccccc1)C(=O)N1CCC[C@H]1C(=O)N[C@@H](CCC(=O)O)C(=O)N1CCC[C@H]1C(=O)N[C@@H](CCC(=O)O)C(=O)N[C@H]1CCCCNC(=O)CCOCCOCCOCCOCCOCCC(=O)CNCCCC[C@@H](C(=O)N2CCC[C@H]2C(=O)N[C@@H](Cc2ccc(O)cc2)C(=O)O)NC(=O)[C@H](CCC(=O)O)NC(=O)[C@@H]2CCCN2C(=O)[C@H](CCC(=O)O)NC(=O)[C@@H]2CCCN2C(=O)[C@H](Cc2ccc(O)cc2)NC(=O)[C@@H]2CCCN2C1=O` returned an IC50 in assay [1] of 0.2 µM. Moreover, the Activity result with T-cell was “Dose-dependent effect”. Moreover, the result in the assay listed under Homo sapiens was Active.

In turn, `CC(=O)N[C@H]1CCCCNC(=O)CCOCCOCCOCCOCCOCCOCCOCCOCCOCCOCCOCCC(=O)NCCCC[C@@H](C(=O)N[C@@H](CCC(=O)O)C(=O)N[C@@H](CC(C)C)C(=O)N2CCC[C@H]2C(=O)N[C@@H](Cc2ccc(O)cc2)C(=O)O)NC(=O)[C@H](CCC(=O)O)NC(=O)[C@@H]2CCCN2C(=O)[C@H](Cc2ccccc2)NC(=O)[C@@H]2CCCN2C(=O)[C@H](CCC(N)=O)NC1=O` (Ac-KQPFPEKELPY-OH; linker 1-7 via X2) registered an IC50 in assay [1] of 0.8 µM. The Activity result with T-cell was “Dose-dependent effect”.

In assay [1], `CC(C)C[C@@H]1NC(=O)CNC(=O)CNC(=O)CNC(=O)CNC(=O)CNC(=O)CNC(=O)[C@H](N)CSSC[C@H](C(=O)O)NC(=O)CNC(=O)CNC(=O)[C@H](Cc2ccc(O)cc2)NC(=O)[C@H]2CCCN2C(=O)[C@H](CC(C)C)NC(=O)[C@H](CCC(=O)O)NC(=O)[C@@H]2CCCN2C(=O)[C@H](CCC(N)=O)NC(=O)[C@@H]2CCCN2C(=O)[C@H](Cc2ccccc2)NC(=O)[C@@H]2CCCN2C(=O)[C@H](CCC(N)=O)NC1=O` displayed an IC50 of 4.2 µM. Moreover, the Activity entry in the assay with T-cell was “Dose-dependent effect”.
